CHO parental Ca – counter-screen: ATP calcium response change in parental CHO cells | inhibition, % at 5.6 µM | parental CHO-K1, ATP-induced calcium, Fluo-8 fluorescence | actives 0.63% (n = 330,000);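 active = inhibition above that plate's mean sample inhibition plus 3 SD, cut at about 26% in these data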;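 also: 0% = ATP-challenged DMSO wells and 100% = DMSO wells without ATP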
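Measured by: calcium-sensitive Fluo-8 fluorescence / Test system: CHO parental line / Controls: ATP-challenged DMSO wells low, unchallenged DMSO wells high / Measure: % inhibition / Compound: single nominal dose of 5.6 µM per compound / Replicates: single well per compound, no replicates / Reagent: ATP as calcium-mobilizing challenge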
GalR3 antag – human GalR3 antagonism | HEK293 GalR3-CNG cAMP membrane potential fluorescence; galR3 body fused to GalR1 C-terminus | O60755 | inhibition, % at 3 µM | actives 0.44% (n = 360,000);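 active = inhibition above the screen-wide average plus 3 SD, cut at about 13% in these data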;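 also: forskolin and galanin both at EC90 stimulate the cells; cAMP rise reported by CNG channel membrane potential dye signal; 0% = forskolin plus galanin with DMSO and 100% = forskolin alone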
OX1R antag-1 – antagonists of human orexin 1 receptor (OX1R); OX1R-expressing cells, FRET antagonist read-out; inhibition, % at 6.6 µM; actives 1.8% (n = 330,000); in the data active = inhibition mostly above about 38%, no sharp cut-off; inactive = mostly below about 40%;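 also: 0% = agonist challenge alone and 100% = reference antagonist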
GPR7 antag – human neuropeptides B/W receptor 1 antagonism | inhibition, % at 4.4 µM | AID 1861 | GPR7-expressing cells, fluorescence antagonist assay | actives 1.1% (n = 290,000); in the data active = inhibition above about 16%, passing the limit was not always enough;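 also: cells stimulated with the agonist NPW; 0% = agonist with vehicle and 100% = vehicle without agonist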
Target sequence (P48145 whole entry, looked up): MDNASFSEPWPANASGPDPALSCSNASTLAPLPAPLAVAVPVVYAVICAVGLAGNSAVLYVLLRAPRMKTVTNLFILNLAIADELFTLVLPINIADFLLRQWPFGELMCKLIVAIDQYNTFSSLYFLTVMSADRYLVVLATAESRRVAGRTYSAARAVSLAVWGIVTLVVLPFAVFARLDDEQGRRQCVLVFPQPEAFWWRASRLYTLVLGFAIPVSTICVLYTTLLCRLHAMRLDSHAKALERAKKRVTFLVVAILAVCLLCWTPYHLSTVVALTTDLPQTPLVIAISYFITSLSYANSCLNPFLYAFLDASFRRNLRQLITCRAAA
OX1R antag-2 – blocks the human orexin 1 receptor | O43613 | CHO/OX1R cells, Fluo-8 calcium fluorescence, orexin A | inhibition, % at 5 µM | actives 0.43% (n = 330,000) | AID 434989;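 active = inhibition above its plate's threshold, mean inhibition of all tested compounds on the plate plus 3 SD, cut at about 37% in these data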;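 also: 0% = orexin A challenge wells and 100% = SB-334867-A antagonist wells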
OX1R HTRF confirm – OX1R (human) antagonism, HTRF confirmed | actives 49% (n = 1,800) | OX1R-expressing cells, HTRF antagonist assay | AID 492964 | inhibition, % at 6.6 µM | shares compounds with OX1R antag-1; in the data active = inhibition above about 55%;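 also: CHO cells expressing OX1R stimulated with orexin A at about EC80; 0% = agonist challenge alone and 100% = reference antagonist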
CHO-K1 HTRF – signal in parental CHO-K1 cells, OX1R antagonist counter-screen; HTRF counterscreen; shares compounds with OX1R antag-1; actives 48% (n = 1,800); inhibition, % at 6.6 µM; in the data active = inhibition above about 17%;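 also: 0% = agonist challenge with vehicle and 100% = vehicle alone without agonist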
* marks the source's active call; other numbers are inactive results; · = not tested or not shown. Only some compounds are listed: those with a hit (about 3.1% of all), similar ones and a draw of the others.

SMILES	CHO parental Ca	GalR3 antag	OX1R antag-1	GPR7 antag	OX1R antag-2	OX1R HTRF confirm	CHO-K1 HTRF
O=C1c2ccccc2C(=O)c2[nH]c(=O)[nH]c21	-7	-11	82*	-11	-14	71*	109*
Cc1ccc(CNC(=O)CC(C)S(=O)(=O)c2ccc3c(c2)NC(=O)CS3)o1 (configuration not stated)	4	0	7	5	7	·	·
C[C@H](CO)N1C[C@H](C)[C@@H](CN(C)S(=O)(=O)c2ccccc2)Oc2ccc(NC(=O)Nc3ccc4c(c3)OCO4)cc2C1=O	-16	-6	6	·	-10	·	·
CN(c1ccccc1)c1cc(Br)nc(Br)c1	-8	-7	15	·	-16	·	·
Cc1cc(NC(=O)CN2C(=O)S/C(=C\c3ccccc3)C2=O)no1	-2	-5	17	-3	-4	·	·
OCCCCCN=c1cc(-c2ccccc2)oc2ccc(Cl)cc12	-23	-1	82*	2	-27	54	54*
COc1cccc(-n2ccnc2SCC(=O)Nc2ccccc2)c1	-23	-2	41	18	-12	·	·
CSC1=N/C(=C/c2ccc(-n3cncn3)cc2)C(=O)N1	-4	-4	86*	-8	-11	35	25*
O=C(Nc1ccc(N2CCCCC2)cc1)C1CCCN1S(=O)(=O)c1ccc(F)cc1 (configuration not stated)	-20	-2	5	·	-18	·	·
Cc1ccc([C@H]2C(C(=O)O)=CC[C@@H](c3ccc(Cl)c(Cl)c3)N2S(=O)(=O)c2ccc(C)cc2)cc1	-16	-7	17	·	9	·	·
Cc1ccc2nc3ccc(N4CCN(C)CC4)nn3c(=O)c2c1	-13	-2	77*	-4	-11	36	25*
Cc1ccc(NC(=O)CSc2nnnn2-c2ccc3c(c2)OCO3)cc1C	2	6	25	-8	-18	·	·
Cc1onc(-c2ccccc2Cl)c1C(=O)NCC(=O)O	-7	0	8	-2	-10	·	·
CCCNC(=O)c1nc(C)n(-c2ccc([N+](=O)[O-])cc2)n1	-9	-1	137*	-10	-8	71*	52*
O=c1c([N+](=O)[O-])cccn1Cc1ccccc1Cl	-8	3	79*	-1	-8	45	27*
N#C/C(=C\c1ccc(Sc2ccc(Cl)cc2)o1)c1nc2ccccc2[nH]1	39	-5	37	-3	23	·	·
COC(=O)CN1C(=O)N/C(=C/c2ccccc2OC)C1=O	-5	-3	119*	-6	-17	19	6
COc1cc(C)ccc1OCC(=O)OCC(=O)c1[nH]c(C)c(C(C)=O)c1C	-4	-4	5	·	11	·	·
CCN(CC)S(=O)(=O)c1ccc(C(=O)OCCNC(=O)c2cccnc2)cc1	-16	5	5	13	-14	·	·
O=C(CCNS(=O)(=O)c1cccc2nsnc12)N1CCc2ccccc21	-21	0	95*	-8	-20	26	22*
Cc1ccc(NCC(=O)N=Nc2c(O)n(C)c3ccccc23)cc1	11	-6	95*	-5	-4	38	32*
CC(=O)N1C(=O)c2cccc3cccc(c23)C(=O)N1C(C)=O	-1	·	116*	11	-14	41	65*
CCOc1ccc(N(CC(=O)N/N=C/c2cc([N+](=O)[O-])ccc2Cl)S(C)(=O)=O)cc1	0	1	81*	2	13	22	7
CC(C)c1nn2c(N)c(/C=C3\C=Nc4ccccc43)c(=O)nc2s1	-11	-6	82*	-21	2	66*	9
CCc1nnc(N/N=C/c2cccs2)n1N	-6	-1	84*	-7	12	20	14
SMILES	CHO parental Ca	GalR3 antag	OX1R antag-1	GPR7 antag	OX1R antag-2	OX1R HTRF confirm	CHO-K1 HTRF
O=C(NC1CCCC1)C(c1ccco1)N1CCC(O)(c2ccc(Cl)cc2)CC1 (configuration not stated)	·	-6	·	·	·	·	·
O=C(OCC(=O)N1CCCC1)c1cc(Cl)ccc1[N+](=O)[O-]	-10	-9	54	-4	-3	·	·
NC(=O)C1CCN(C2=C(NS(=O)(=O)c3ccc(Cl)cc3)C(=O)c3ccccc3C2=O)CC1	-7	-4	179*	-12	-34	53	57*
CCSc1c(C(=O)NC)ccc2c1C(=O)c1ccccc1C2=O	-4	-4	91*	4	-14	58*	92*
COc1ccc(C(C(=O)NC(C)(C)C)N(Cc2ccco2)C(=O)CCC(=O)Nc2ccccn2)cc1 (configuration not stated)	-9	-9	-8	-2	-9	·	·
COc1ccc(S(=O)(=O)N2CCCc3nc(C)c(C)cc32)cc1	·	-5	·	·	·	·	·
